Results taken from ChEMBL document CHEMBL1629645 (Antimicrob Agents Chemother, 2009).
Values after ≈ are worked out from the molar mass of the structure shown. Active and inactive are the calls of the source. The rule behind the calls is not given here.

Assays:
Staphylococcus aureus [1] = assay: Antibacterial activity against methicillin-resistant Staphylococcus aureus ATCC 43300 infected in Albino guiena pig assessed as decrease in planktonic bacterial counts in cage fluid at 50 mg/kg after measured on day 10 postinfection; type: functional
Method in brief: (§1)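 Guinea pig subcutaneous cage model infected with 2 × 10^4 CFU MRSA. Intraperitoneal dosing every 12 h for 4 days, starting day 1. Cage-fluid CFU counted on day 1, day 4 (before last dose) and day 10. Δlog10 CFU/ml is day 4 or day 10 minus day 1. Quantification limit 1,000 CFU/ml; negatives set to 3 log10. Median and IQR.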

Staphylococcus aureus [2] = assay: Antibacterial activity against methicillin-resistant Staphylococcus aureus ATCC 43300 infected in Albino guiena pig assessed as decrease in planktonic bacterial counts in cage fluid at 75 mg/kg after measured on day 10 postinfection; type: functional; method in brief: as §1
Staphylococcus aureus [3] = assay: Antibacterial activity against methicillin-resistant Staphylococcus aureus ATCC 43300 infected in Albino guiena pig assessed as no. of culture-negative cage fluid samples at 25 mg/kg measured on day 4 postinfection; type: functional
Method in brief: (§2)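 Same guinea pig cage infection and intraperitoneal 4-day, twice-daily regimen. Cage fluid cultured on day 4 and day 10. Result is the number of cage fluid samples without detectable MRSA growth over the total cages per group.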

Staphylococcus aureus [4] = assay: Antibacterial activity against methicillin-resistant Staphylococcus aureus ATCC 43300 infected in Albino guiena pig assessed as no. of culture-negative cage fluid samples at 50 mg/kg measured on day 4 postinfection; type: functional; method in brief: as §2
Staphylococcus aureus [5] = assay: Antibacterial activity against methicillin-resistant Staphylococcus aureus ATCC 43300 infected in Albino guiena pig assessed as no. of culture-negative cage fluid samples at 75 mg/kg measured on day 4 postinfection; type: functional; method in brief: as §2
Staphylococcus aureus [6] = assay: Antibacterial activity against methicillin-resistant Staphylococcus aureus ATCC 43300 infected in Albino guiena pig assessed as no. of culture-negative cage fluid samples at 25 mg/kg measured on day 10 postinfection; type: functional; method in brief: as §2
Staphylococcus aureus [7] = assay: Antibacterial activity against methicillin-resistant Staphylococcus aureus ATCC 43300 infected in Albino guiena pig assessed as no. of culture-negative cage fluid samples at 50 mg/kg measured on day 10 postinfection; type: functional; method in brief: as §2
Staphylococcus aureus [8] = assay: Antibacterial activity against methicillin-resistant Staphylococcus aureus ATCC 43300 infected in Albino guiena pig assessed as no. of culture-negative cage fluid samples at 75 mg/kg measured on day 10 postinfection; type: functional; method in brief: as §2
Staphylococcus aureus [9] = assay: Antibacterial activity against methicillin-resistant Staphylococcus aureus ATCC 43300 infected in Albino guiena pig assessed as decrease in planktonic bacterial counts in cage fluid at 75 mg/kg measured on day 4 postinfection; type: functional; method in brief: as §1
Staphylococcus aureus [10] = assay: Antibacterial activity against methicillin-resistant Staphylococcus aureus ATCC 43300 infected in Albino guiena pig assessed as decrease in planktonic bacterial counts in cage fluid at 50 mg/kg measured on day 4 postinfection; type: functional; method in brief: as §1
Staphylococcus aureus [11] = assay: Antibacterial activity against methicillin-resistant Staphylococcus aureus ATCC 43300 infected in Albino guiena pig assessed as decrease in planktonic bacterial counts in cage fluid at 25 mg/kg measured on day 4 postinfection; type: functional; method in brief: as §1
[12] = AUC (0 to 24 hrs) in cage fluid of Albino guiena pig at 75 mg/kg, ip; type: ADME, organism-based, Cavia porcellus; set-up: time < 24 hr, dose 75 mg/kg, route intraperitoneal; conditions: guinea pig
[13] = AUC (0 to 24 hrs) in cage fluid of Albino guiena pig at 50 mg/kg, ip; type: ADME, organism-based, Cavia porcellus; set-up: time < 24 hr, dose 50 mg/kg, route intraperitoneal; conditions: guinea pig
[14] = AUC (0 to 24 hrs) in cage fluid of Albino guiena pig at 25 mg/kg, ip; type: ADME, organism-based, Cavia porcellus; set-up: time < 24 hr, dose 25 mg/kg, route intraperitoneal; conditions: guinea pig
[15] = Half life in cage fluid of Albino guiena pig at 75 mg/kg, ip; conditions: guinea pig
[16] = Half life in cage fluid of Albino guiena pig at 25 mg/kg, ip; conditions: guinea pig
[17] = Half life in cage fluid of Albino guiena pig at 50 mg/kg, ip; conditions: guinea pig
[18] = Tmax in cage fluid of Albino guiena pig at 75 mg/kg, ip; type: ADME, organism-based, Cavia porcellus; set-up: dose 75 mg/kg, route intraperitoneal; conditions: guinea pig
Method in brief: (§3)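 Noninfected male albino guinea pigs (550–600 g) carrying subcutaneous Teflon cages, verified sterile, received one intraperitoneal dose. Cage fluid was aspirated at 1–24 h, two cages per animal, three animals per dose, centrifuged and stored at −20°C. Levels were read by agar diffusion bioassay (S. aureus ATCC 29213; standards in 31% guinea pig serum; limit 1.25 µg/ml). Per-animal parameters are given as mean ± SD; Cmin is the 12 h trough.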

[19] = Tmax in cage fluid of Albino guiena pig at 25 mg/kg, ip; type: ADME, organism-based, Cavia porcellus; set-up: dose 25 mg/kg, route intraperitoneal; conditions: guinea pig; method in brief: as §3
[20] = Tmax in cage fluid of Albino guiena pig at 50 mg/kg, ip; type: ADME, organism-based, Cavia porcellus; set-up: dose 50 mg/kg, route intraperitoneal; conditions: guinea pig; method in brief: as §3
[21] = Cmin in cage fluid of Albino guiena pig at 50 mg/kg, ip after 12 hrs; type: ADME, organism-based, Cavia porcellus; set-up: dose 50 mg/kg, route intraperitoneal; conditions: guinea pig, read-out: Cmin; method in brief: as §3
[22] = Cmin in cage fluid of Albino guiena pig at 75 mg/kg, ip after 12 hrs; type: ADME, organism-based, Cavia porcellus; set-up: dose 75 mg/kg, route intraperitoneal; conditions: guinea pig, read-out: Cmin; method in brief: as §3
[23] = Cmin in cage fluid of Albino guiena pig at 25 mg/kg, ip after 12 hrs; type: ADME, organism-based, Cavia porcellus; set-up: dose 25 mg/kg, route intraperitoneal; conditions: guinea pig, read-out: Cmin; method in brief: as §3
[24] = Cmax in cage fluid of Albino guiena pig at 50 mg/kg, ip after 3 hrs; type: ADME, organism-based, Cavia porcellus, Interstitial fluid; set-up: dose 50 mg/kg, route intraperitoneal; conditions: guinea pig; method in brief: as §3
[25] = Cmax in cage fluid of Albino guiena pig at 75 mg/kg, ip after 3 hrs; type: ADME, organism-based, Cavia porcellus, Interstitial fluid; set-up: dose 75 mg/kg, route intraperitoneal; conditions: guinea pig; method in brief: as §3
[26] = Cmax in cage fluid of Albino guiena pig at 25 mg/kg, ip after 3 hrs; type: ADME, organism-based, Cavia porcellus, Interstitial fluid; set-up: dose 25 mg/kg, route intraperitoneal; conditions: guinea pig; method in brief: as §3
Staphylococcus aureus [27] = assay: Antibacterial activity against 1 x10'6 to 5 x10^6 CFU/ml methicillin-resistant Staphylococcus aureus ATCC 43300 assessed as effect on bacterial count at MIC after 24 hrs by time kill study; type: functional, organism-based
Method in brief: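 MRSA inoculum of 1 × 10^6 to 5 × 10^6 CFU/ml in 10 ml Mueller-Hinton broth. Drug at 1× and 4× MIC; drug-free growth control. Incubated at 37°C. Aliquots plated on Mueller-Hinton agar at 0, 6 and 24 h. Quantification limit 200 CFU/ml. Mean log10 CFU/ml reduction ± SD.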

Staphylococcus aureus [28] = assay: Antibacterial activity against methicillin-resistant Staphylococcus aureus ATCC 43300 during stationary growth phase by macrodilution method; type: functional
Staphylococcus aureus [29] = assay: Antibacterial activity against methicillin-resistant Staphylococcus aureus ATCC 43300 during logarithmic growth phase by macrodilution method; type: functional
Staphylococcus aureus [30] = assay: Antibacterial activity against methicillin-resistant Staphylococcus aureus ATCC 43300 by macrodilution method; type: functional
Method in brief: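 Broth macrodilution MIC in Mueller-Hinton broth per CLSI. Inoculum 1 × 10^5 to 5 × 10^5 CFU/ml. Ten twofold drug dilutions, 18 h at 37°C without shaking. MIC is the lowest concentration with no visible growth. Triplicate.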

Staphylococcus aureus [31] = assay: Antibacterial activity against methicillin-resistant Staphylococcus aureus ATCC 43300 infected in Albino guiena pig assessed as inhibition of bacterial growth in cage fluid at 75 mg/kg measured on day 10 postinfection compared to the bacterial growth on day 1; type: functional, organism-based; set-up: dose 75 mg/kg; method in brief: as §1
Staphylococcus aureus [32] = assay: Antibacterial activity against methicillin-resistant Staphylococcus aureus ATCC 43300 infected in Albino guiena pig assessed as cure rate at 25 mg/kg measured on day 10 postinfection; type: functional, organism-based; set-up: dose 25 mg/kg
Method in brief: (§4)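 Male albino guinea pigs, 550–600 g, with four subcutaneous perforated Teflon cages each. Cages infected with 2 × 10^4 CFU MRSA. Intraperitoneal treatment from 24 h post-infection, every 12 h for 4 days (8 doses), ≥3 animals per group. Explanted cages incubated in TSB at 37°C for 48 h, then plated. Cure is the share of cages without MRSA growth.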

Staphylococcus aureus [33] = assay: Antibacterial activity against methicillin-resistant Staphylococcus aureus ATCC 43300 infected in Albino guiena pig assessed as cure rate at 50 mg/kg measured on day 4 postinfection; type: functional, organism-based; set-up: dose 50 mg/kg; method in brief: as §4
Staphylococcus aureus [34] = assay: Antibacterial activity against methicillin-resistant Staphylococcus aureus ATCC 43300 infected in Albino guiena pig assessed as cure rate at 75 mg/kg measured on day 4 postinfection; type: functional, organism-based; set-up: dose 75 mg/kg; method in brief: as §4

CC(=O)NC[C@H]1CN(c2ccc(N3CCOCC3)c(F)c2)C(=O)O1 [LINEZOLID]
log10CFU/ml (Staphylococcus aureus [1]): 7.1
log10CFU/ml (Staphylococcus aureus [2]): 4.5
Activity (Staphylococcus aureus [3]): 8%
Activity (Staphylococcus aureus [4]): 17%
Activity (Staphylococcus aureus [5]): 25%
Activity (Staphylococcus aureus [6]): 0%
Activity (Staphylococcus aureus [7]): 0%
Activity (Staphylococcus aureus [8]): 17%
log10CFU/ml (Staphylococcus aureus [9]): 4.6
log10CFU/ml (Staphylococcus aureus [10]): 5.1
log10CFU/ml (Staphylococcus aureus [11]): 4.5
AUC(0-t) at 24 h [12]: 126 µg·h/mL
AUC(0-t) at 24 h [13]: 119 µg·h/mL
AUC(0-t) at 24 h [14]: 87.8 µg·h/mL
half-life [15]: 2.6 h
half-life [16]: 6.8 h
half-life [17]: 3.5 h
Tmax [18]: 2.8 h
Tmax [19]: 3 h
Tmax [20]: 3.3 h
concentration at 12 h [21]: 3700 ng/mL
concentration at 12 h [22]: 2500 ng/mL
concentration at 12 h [23]: 3000 ng/mL
Cmax [24]: 12700 ng/mL
Cmax [25]: 18100 ng/mL
Cmax [26]: 6800 ng/mL
Activity (Staphylococcus aureus [27]): inactive
MBC (Staphylococcus aureus [28]): > 20 µg/mL
MBC (Staphylococcus aureus [29]): > 20 µg/mL
MIC (Staphylococcus aureus [30]): 2.5 µg/mL (≈ 7.41 µM)
Activity (Staphylococcus aureus [31]): Active
Activity (Staphylococcus aureus [32]): inactive
Activity (Staphylococcus aureus [33]): inactive
Activity (Staphylococcus aureus [34]): inactive
